The results in this text go back to ChEMBL document CHEMBL4196140, “Spiro-Phthalides and Isocoumarins Isolated from the Marine-Sponge-Derived Fungus Setosphaeria sp. SCSIO41009” (J Nat Prod, 2018).

One assay concerns Staphylococcus aureus. The assay can be described thus: Antimicrobial activity against Staphylococcus aureus by broth microdilution method. It counts as functional, organism-based. Background: Broth dilution looks for growth in wells or tubes with falling amounts of substance.
The subject of a further assay is Influenza A virus. The assay can be described thus: Antiviral activity against Influenza A virus H1N1 A/FM-1/1/47 infected in MDCK cells assessed as inhibition of virus-induced cytopathic effect after 48 hrs by MTT assay. It counts as functional, organism-based. In general terms: Protection from cytopathic effect is a common read-out in antiviral testing.
In assay [1] the target is T1, Phosphotyrosine protein phosphatase (Mycobacterium tuberculosis) (UniProt A0A045ISB3).
T1 sequence (whole entry): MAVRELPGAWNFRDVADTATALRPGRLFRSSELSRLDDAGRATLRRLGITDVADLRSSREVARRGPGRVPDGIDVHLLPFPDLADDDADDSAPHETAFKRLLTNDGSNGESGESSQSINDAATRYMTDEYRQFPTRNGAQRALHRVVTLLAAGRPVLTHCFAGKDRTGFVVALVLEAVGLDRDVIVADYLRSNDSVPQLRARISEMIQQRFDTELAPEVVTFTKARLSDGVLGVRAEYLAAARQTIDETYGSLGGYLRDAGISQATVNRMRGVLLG
Nature of the assay: Inhibition of Mycobacterium PTPB at 50 uM using p-nitrophenyl phosphate as substrate incubated for 10 mins followed by substrate addition and measured for 5 mins by spectrophotometric method.

A short description of assay [2]: Antioxidant activity assessed as DPPH radical scavenging activity incubated for 30 mins in dark condition. It counts as functional. An outline of the steps: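 Test samples in DMSO were mixed 1:9 with freshly made 0.2 mM DPPH in EtOH (DPPH stock level), giving final compound levels of 50, 25, 12.5, 6.25 and 3.125 μg/mL, in triplicate, with ascorbic acid as positive control. After 30 min in the dark, the fall in absorbance at 517 nm was read. Blank: EtOH instead of DPPH. Control: DMSO instead of sample. % scavenging = [1 − (sample − blank)/control] × 100. IC50 is the concentration scavenging 50% of radicals.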
In general terms: Loss of DPPH colour is used to gauge radical scavenging.

Another assay has as its system Colletotrichum asianum. The assay can be described thus: Antimicrobial activity against Colletotrichum asianum by broth microdilution method. It counts as functional.
Another assay concerns Colletotrichum acutatum. Nature of the assay: Antimicrobial activity against Colletotrichum acutatum by broth microdilution method. It counts as functional.

In brackets after ≈: the same amount, converted by molar mass. Activity calls are given as the source filed them.

For the compound `CCCCC1=C(OC)C(=O)OC1(C)O` (racemic), the outcome in the assay with Staphylococcus aureus was inactive. Also, the inhibition entry (with Influenza A virus; in assay [1]) was “inactive” each time.

For the compound `CCC(O)Cc1c(OC)cc(=O)oc1C` (centres undefined), the outcome with Staphylococcus aureus was inactive. The inhibition entry (with Influenza A virus; in assay [1]) was “inactive” in each case.

`COc1cc(=O)oc(C)c1CCCC(=O)O`: in the assay with Staphylococcus aureus, the result was inactive. Besides, the inhibition entry (in the assay with Influenza A virus; in assay [1]) was “inactive” throughout.

The term IC50 denotes the concentration at which inhibition is half-maximal. `CCC[C@H]1C[C@H]2OC(=O)c3c(cc(OC)c(O)c3O)[C@H]2O1`: in assay [2], the IC50 was found to be 38 µM. Also, in the assay with Staphylococcus aureus, the result was inactive. For the same compound, the inhibition result (in the assay with Influenza A virus; in assay [1]) was “inactive” in each case.

For the compound `COc1cc(=O)oc(C)c1CCC(C)O` (centres undefined), the result in the assay with Staphylococcus aureus was inactive. The inhibition result (in the assay with Influenza A virus; in assay [1]) was “inactive” throughout.

Take `COc1cc2c(c(O)c1OC)C(=O)O[C@@H]1C[C@H](CCCO)O[C@H]21`: the outcome in the assay with Staphylococcus aureus was inactive. In addition, the inhibition result (with Influenza A virus; in assay [1]) was “inactive” in each case.

As to `COc1cc2c(c(O)c1OC)C(=O)O[C@@H]1C[C@H](CCC(=O)O)O[C@H]21`, the result with Staphylococcus aureus was inactive. Besides, the inhibition entry (in the assay on Influenza A virus; in assay [1]) was “inactive” throughout.

Turning to `COc1cc2c(c(O)c1OC)C(=O)O[C@@H]1C[C@H](C[C@@H](C)O)O[C@H]21`, the result in the assay on Staphylococcus aureus was inactive. Also, the inhibition entry (in the assay with Influenza A virus; in assay [1]) was “inactive” throughout.

Consider `CCC[C@@H]1C[C@H]2OC(=O)c3c(cc(OC)c(OC)c3O)[C@@H]2O1`, for which, in the assay on Staphylococcus aureus, the result was inactive. The inhibition entry (with Influenza A virus; in assay [1]) was “inactive” in each case.

As for `CCCCc1c(OC)cc(=O)oc1CO`, the outcome with Staphylococcus aureus was inactive. Also, the inhibition entry (with Influenza A virus; in assay [1]) was “inactive” throughout.

In the case of `CCC[C@H]1C[C@H]2OC(=O)c3c(cc(OC)c(OC)c3O)[C@@H]2O1`, in the assay with Staphylococcus aureus, the result was inactive. The inhibition entry (in the assay on Influenza A virus; in assay [1]) was “inactive” throughout.

For the compound `O=C1O[C@H]([C@@H](O)CO)C(O)=C1O` [ASCORBIC ACID], the half-maximal inhibitory concentration (IC50) in assay [2] amounted to 39 µM.

On to `CCC[C@H]1C[C@H](O)[C@@]2(OC(=O)c3c2cc(OC)c(OC)c3O)O1`, for which, in the assay with Staphylococcus aureus, the result was inactive. Besides, the inhibition result (in the assay on Influenza A virus; in assay [1]) was “inactive” each time.

In the case of `CCC[C@@H]1C[C@H]2OC(=O)c3c(cc(O)c(OC)c3O)[C@@H]2O1`, the result with Staphylococcus aureus was inactive. Also, the inhibition entry (with Influenza A virus; in assay [1]) was “inactive” throughout.

As to `CCCCc1c(OC)cc(=O)oc1C`, the result in the assay on Staphylococcus aureus was inactive. Further, the inhibition result (in the assay on Influenza A virus; in assay [1]) was “inactive” each time.

Turning to `CC[C@H](O)[C@H]1C[C@H]2OC(=O)c3c(cc(OC)c(OC)c3O)[C@H]2O1`, the outcome in the assay with Staphylococcus aureus was inactive. For the same compound, the inhibition entry (with Influenza A virus; in assay [1]) was “inactive” each time.

As for `CCCC(=O)CC[C@@H]1OC(=O)c2c1cc(OC)c(OC)c2O`, the result in the assay with Staphylococcus aureus was inactive. The inhibition entry (with Influenza A virus; in assay [1]) was “inactive” throughout.

For `CCCC(=O)CC[C@H]1OC(=O)c2c1cc(O)c(OC)c2O`, the outcome in the assay with Staphylococcus aureus was inactive. In addition, the inhibition result (in the assay with Influenza A virus; in assay [1]) was “inactive” each time.

Turning to `COC(=O)CCCc1c(OC)cc(=O)oc1C`, in the assay on Staphylococcus aureus, the outcome was inactive. Moreover, the inhibition entry (in the assay with Influenza A virus; in assay [1]) was “inactive” each time.

With `CCC[C@H]1C[C@H](O)[C@]2(OC(=O)c3c2cc(OC)c(OC)c3O)O1`, the outcome with Staphylococcus aureus was inactive. Also, the inhibition result (in the assay with Influenza A virus; in assay [1]) was “inactive” in each case.

In general, MIC refers to the smallest concentration in the dilution series that meets the test's criterion for growth inhibition. With `CCCCOCc1c(O)cc(C)c2c1Oc1c(C)cc(O)c(C)c1OC2=O`, the minimal inhibitory concentration (MIC) against Colletotrichum asianum and against Colletotrichum acutatum was 630 µg/mL (≈ 1690 µM) each time. Besides, the outcome with Staphylococcus aureus was inactive. For the same compound, the inhibition result (in the assay with Influenza A virus; in assay [1]) was “inactive” in each case.

For `COCc1c(O)cc(C)c2c1Oc1c(C)cc(O)c(C)c1OC2=O`, the minimum inhibitory concentration (MIC) against Colletotrichum asianum came to 160 µg/mL (≈ 484 µM); with Colletotrichum acutatum it was 310 µg/mL (≈ 938 µM). Moreover, the result with Staphylococcus aureus was inactive. Besides, the inhibition result (in the assay on Influenza A virus; in assay [1]) was “inactive” throughout.

`C[C@@H]1C[C@@H]([C@H](O)CC2CC(=O)NC(=O)C2)C(=O)[C@@H](C)C1` [CYCLOHEXIMIDE]: the MIC is 80 µg/mL (≈ 284 µM) with Colletotrichum asianum and 40 µg/mL (≈ 142 µM) in the assay on Colletotrichum acutatum.

As for `CC[C@@H](O)[C@H]1C[C@H]2OC(=O)c3c(cc(OC)c(OC)c3O)[C@H]2O1`, the result in the assay with Staphylococcus aureus was inactive. In addition, the inhibition entry (in the assay with Influenza A virus; in assay [1]) was “inactive” throughout.
